Where a SMILES comes first, the peptide text is derived from it. The star is where a group is joined. Cbz = O=C(OCc1ccccc1)*
Columns and labels:
[1] = Antiproliferative activity against human HeLaS3 cells after 72 hrs; format: functional, cell-based; settings: HeLa S3, 72 h
How it was run: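 HeLa cells were exposed to a range of compound concentrations for 72 h, and viability was then read by MTT assay. IC50 values are growth inhibition, reported as mean ± sd of triplicate samples.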

[2] = Inhibition of chymotrypsin-like activity of human erythrocyte 20S proteasome using Suc-LLVY-AMC substrate incubated at 37 degC for 1 hr by fluorometric assay
How it was run: (§1)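 Compound combined with 75 µM fluorogenic substrate in 20 mM Tris pH 8.0, 0.5 mM EDTA, 0.035% SDS. Reaction started with 50 ng of purified human erythrocyte 20S proteasome and run 1 h at 37 °C. Stopped with 20 mM Tris pH 8.9, 0.5% SDS; released AMC read at 365 nm excitation / 460 nm emission.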

[3] = Inhibition of trypsin-like activity of human erythrocyte 20S proteasome using Boc-LLR-AMC substrate incubated at 37 degC for 1 hr by fluorometric assay; settings: in the assay text read “Boc-LRR-AMC” for “Boc-LLR-AMC”; how it was run: as §1
[4] = Inhibition of caspase-like activity of human erythrocyte 20S proteasome using Z-LLE-AMC substrate incubated at 37 degC for 1 hr by fluorometric assay; how it was run: as §1
HeLa [5] = assay: Growth inhibition of human HeLa cells after 72 hrs by MTT assay; format: functional, cell-based
How it was run: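 HeLa cells incubated for 72 h with a range of compound concentrations; viability read by MTT assay and used to derive IC50.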

HeLa [6] = assay: Cell cycle arrest in human HeLa cells assessed as accumulation at G1 phase at 0.1 uM after 24 hrs by flow cytometry (reference value: 56.4 +/- 0.39%); format: functional
HeLa [7] = assay: Cell cycle arrest in human HeLa cells assessed as accumulation at G2/M phase at 0.1 uM after 24 hrs by flow cytometry (reference value: 13.7 +/- 0.87%); format: functional
HeLa [8] = assay: Cell cycle arrest in human HeLa cells assessed as accumulation at S phase at 0.1 uM after 24 hrs by flow cytometry (reference value: 30 +/- 0.46%); format: functional
HeLa [9] = assay: Induction of apoptosis in human HeLa cells at 0.1 uM incubated for 12 hrs using annexin V-FITC and propidiun iodide staining based flow cytometry (reference value: 2.6 +/- 0.14%); format: functional
How it was run: (§2)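 HeLa cells treated for 12 h, then stained with annexin V-FITC and propidium iodide; apoptosis measured by flow cytometry. Values are mean ± sd of triplicate samples.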

HeLa [10] = assay: Cell cycle arrest in human HeLa cells assessed as accumulation at G2/M phase at 10 uM after 24 hrs by flow cytometry (reference value: 13.7 +/- 0.87%); format: functional
HeLa [11] = assay: Cell cycle arrest in human HeLa cells assessed as accumulation at G1 phase at 1 uM after 24 hrs by flow cytometry (reference value: 56.4 +/- 0.39%); format: functional
HeLa [12] = assay: Induction of apoptosis in human HeLa cells at 10 uM incubated for 12 hrs using annexin V-FITC and propidiun iodide staining based flow cytometry (reference value: 2.6 +/- 0.14%); format: functional; how it was run: as §2
HeLa [13] = assay: Cell cycle arrest in human HeLa cells assessed as accumulation at G1 phase at 10 uM after 24 hrs by flow cytometry (reference value: 56.4 +/- 0.39%); format: functional
HeLa [14] = assay: Cell cycle arrest in human HeLa cells assessed as accumulation at S phase at 1 uM after 24 hrs by flow cytometry (reference value: 30 +/- 0.46%); format: functional
HeLa [15] = assay: Cell cycle arrest in human HeLa cells assessed as accumulation at G2/M phase at 1 uM after 24 hrs by flow cytometry (reference value: 13.7 +/- 0.87%); format: functional
HeLa [16] = assay: Induction of apoptosis in human HeLa cells at 1 uM incubated for 12 hrs using annexin V-FITC and propidiun iodide staining based flow cytometry (reference value: 2.6 +/- 0.14%); format: functional; how it was run: as §2
HeLa [17] = assay: Cell cycle arrest in human HeLa cells assessed as accumulation at S phase at 10 uM after 24 hrs by flow cytometry (reference value: 30 +/- 0.46%); format: functional

| Structure (SMILES) | IC50 [2] | IC50 [3] | IC50 [4] | IC50 (HeLa [5]) | other results |
| --- | --- | --- | --- | --- | --- |
| CC[C@H](C)[C@@H]1C(=O)O[C@H]1C(=O)N[C@H]1C[C@H]1C[C@H](NC(=O)[C@H](C)N)C(=O)O [BELACTOSIN A] |  |  |  |  | IC50 [1]: 51 µM |
| CC(C)C[C@H](NC(=O)CC[C@H](NC(=O)[C@H](C)NC(=O)OC(C)(C)C)C(=O)NCc1ccc2ccccc2c1)B(O)O | 0.84 µM | > 10 µM | 9.84 µM | 2.35 µM |  |
| CC(C)C[C@H](NC(=O)CC[C@H](NC(=O)CNC(=O)OC(C)(C)C)C(=O)NCc1ccccc1)B(O)O | 0.54 µM | > 10 µM | > 10 µM | 5.11 µM | Activity (HeLa [10]): 26%; Activity (HeLa [11]): 56.2%; Activity (HeLa [12]): 11.7%; Activity (HeLa [13]): 43.2%; Activity (HeLa [14]): 30.7%; Activity (HeLa [15]): 13.1%; Activity (HeLa [16]): 7.6%; Activity (HeLa [17]): 30.7% |
| CC[C@H](C)[C@@H]1C(=O)O[C@H]1C(=O)NCCC[C@H](NC(=O)[C@H](C)N)C(=O)O [BELACTOSIN C] |  |  |  |  | IC50 [1]: 200 µM |
| CC(C)C[C@H](NC(=O)CCC[C@H](NC(=O)OC(C)(C)C)C(=O)NCc1ccc2ccccc2c1)B(O)O | 4.12 µM | > 10 µM | > 10 µM | > 10 µM |  |
| CC(C)C[C@H](NC(=O)CCC[C@H](NC(=O)[C@H](C)NC(=O)OC(C)(C)C)C(=O)NCc1ccc2ccccc2c1)B(O)O | 4.28 µM | > 10 µM | > 10 µM | > 10 µM |  |
| CC(C)C[C@H](NC(=O)C[C@H](NC(=O)OC(C)(C)C)C(=O)NCc1ccc2ccccc2c1)B(O)O | 4.51 µM | > 10 µM | > 10 µM | > 10 µM |  |

Second part, led by results:

| IC50 [2] | IC50 [3] | IC50 [4] | IC50 (HeLa [5]) | Structure (SMILES) | other results |
| --- | --- | --- | --- | --- | --- |
| > 10 µM | > 10 µM | > 10 µM | > 10 µM | CC(C)C[C@H](NC(=O)CC[C@H](NC(=O)OC(C)(C)C)C(=O)NCc1ccc2ccccc2c1)B(O)O |  |
| 0.02 µM | > 10 µM | 0.68 µM | 0.02 µM | CC(C)C[C@H](NC(=O)[C@H](Cc1ccccc1)NC(=O)c1cnccn1)B(O)O [BORTEZOMIB] | Activity (HeLa [6]): 14.6%; Activity (HeLa [7]): 69.6%; Activity (HeLa [8]): 15.9%; Activity (HeLa [9]): 14.5% |
| 0.07 µM | > 10 µM | 7.23 µM |  | CC(C)C[C@@H](C=O)NC(=O)[C@H](CC(C)C)NC(=O)[C@H](CC(C)C)NC(=O)OCc1ccccc1 [MG-132] (Cbz-Leu-Leu-Leu-aldehyde) |  |
| 1.47 µM | > 10 µM | > 10 µM | 0.66 µM | CC(C)C[C@H](NC(=O)CC[C@H](NC(=O)[C@H](Cc1ccccc1)NC(=O)OC(C)(C)C)C(=O)NCc1ccc2ccccc2c1)B(O)O |  |
| 2.74 µM | > 10 µM | > 10 µM | > 10 µM | CC(C)C[C@H](NC(=O)CCC[C@H](NC(=O)CNC(=O)OC(C)(C)C)C(=O)NCc1ccc2ccccc2c1)B(O)O |  |
| 1.5 µM | > 10 µM | > 10 µM | 0.79 µM | CC(C)C[C@H](NC(=O)CC[C@H](NC(=O)[C@H](CC(C)C)NC(=O)OC(C)(C)C)C(=O)NCc1ccc2ccccc2c1)B(O)O |  |
| 0.28 µM | > 10 µM | 8.54 µM | 0.35 µM | CC(C)C[C@H](NC(=O)CC[C@H](NC(=O)CNC(=O)OC(C)(C)C)C(=O)NCc1ccc2ccccc2c1)B(O)O | Activity (HeLa [10]): 62.6%; Activity (HeLa [11]): 57.7%; Activity (HeLa [12]): 15.2%; Activity (HeLa [13]): 23%; Activity (HeLa [14]): 16.4%; Activity (HeLa [15]): 26%; Activity (HeLa [16]): 12.9%; Activity (HeLa [17]): 14.4% |

— ChEMBL document CHEMBL1781998, “Synthesis and biological evaluation of boron peptide analogues of Belactosin C as proteasome inhibitors” (Bioorg Med Chem Lett, 2009)
